Laboratory results: BindingDB's records for doi:10.1016/j.bmcl.2017.11.026 (Padmashri Vikhe Patil College of Arts, 2018)
pIC50: −log10 of the molar value.

Assays:
Tumor necrosis factor [1] = molecular target: T1, Tumor necrosis factor (Homo sapiens, UniProt P01375); experiment: Inhibition of LPS-induced TNF-alpha production in human PBMC preincubated for 30 mins followed by LPS addition measured after 5 hrs by ELISA
How it was run: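 Donor blood diluted 1:1 in PBS; PBMCs isolated on histopaque, washed, resuspended in RPMI 1640 with 10% FBS and antibiotics, 1 x 10^6 cells/ml (viability ≥98%). Compounds at 0.03–100 μM in DMSO (final 0.5%) for 30 min at 37 °C, 5% CO2, then E. coli 0127:B8 LPS 1 µg/mL final for 5 h. Supernatant TNF-α by ELISA; % inhibition vs vehicle; IC50 mean of three independent experiments.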

Tumor necrosis factor [2] = molecular target: T1, Tumor necrosis factor; experiment: Inhibition of LPS-induced TNF-alpha production in human MNC suspension after 20 hrs by radioimmunoassay

T1 sequence (P01375 whole entry): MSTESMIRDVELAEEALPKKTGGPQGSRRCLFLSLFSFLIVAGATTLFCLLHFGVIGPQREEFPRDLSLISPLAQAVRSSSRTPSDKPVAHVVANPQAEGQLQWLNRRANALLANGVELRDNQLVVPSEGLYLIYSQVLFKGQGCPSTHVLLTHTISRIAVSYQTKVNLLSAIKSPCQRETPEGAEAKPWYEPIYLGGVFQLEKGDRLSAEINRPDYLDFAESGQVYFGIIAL

SMILES: O=S(=O)(c1cnc2ccc(Cl)nn12)N1CCN(Cc2ccccc2)CC1
- pIC50 (Tumor necrosis factor [1]): 4.52

SMILES: COc1ccc(-c2ccc3ncc(S(=O)(=O)N4CCC(C#N)(c5ccccc5)CC4)n3n2)cc1OC
- pIC50 (Tumor necrosis factor [1]): 6.30

SMILES: O=S(=O)(NCC1CCCO1)c1cnc2ccc(Cl)nn12 (configuration not stated)
- pIC50 (Tumor necrosis factor [1]): 4.52

SMILES: COc1cccc(CNS(=O)(=O)c2cnc3ccc(-c4ccc(S(C)(=O)=O)cc4)nn23)c1
- pIC50 (Tumor necrosis factor [1]): 4.55

SMILES: O=S(=O)(c1cnc2ccc(-c3cccnc3)nn12)N1CCN(Cc2ccccc2)CC1
- pIC50 (Tumor necrosis factor [1]): 4.74

SMILES: N#CC1(c2ccccc2)CCN(S(=O)(=O)c2cnc3ccc(Cl)nn23)CC1
- pIC50 (Tumor necrosis factor [1]): 4.60

SMILES: CS(=O)(=O)c1ccc(-c2ccc3ncc(S(=O)(=O)N4CCC(C#N)(c5ccccc5)CC4)n3n2)cc1
- pIC50 (Tumor necrosis factor [1]): 5.10

SMILES: O=S(=O)(c1cnc2ccc(-c3cncc(F)c3)nn12)N1CCN(c2ccccn2)CC1
- pIC50 (Tumor necrosis factor [1]): 4.55

SMILES: O=S(=O)(c1cnc2ccc(-c3cncc(C(F)(F)F)c3)nn12)N1CCN(c2ccccn2)CC1
- pIC50 (Tumor necrosis factor [1]): 4.96

SMILES: Nc1ncc(-c2ccc3ncc(S(=O)(=O)N4CCN(c5ccccn5)CC4)n3n2)cc1C(F)(F)F
- pIC50 (Tumor necrosis factor [1]): 4.96

SMILES: CS(=O)(=O)c1ccc(-c2ccc3ncc(S(=O)(=O)N4CCN(c5ccccn5)CC4)n3n2)cc1
- pIC50 (Tumor necrosis factor [1]): 4.92

SMILES: N#CC1(c2ccccc2)CCN(S(=O)(=O)c2cnc3ccc(-c4cccnc4)nn23)CC1
- pIC50 (Tumor necrosis factor [1]): 5.15

SMILES: N#CC1(c2ccccc2)CCN(S(=O)(=O)c2cnc3ccc(-c4cncc(C(F)(F)F)c4)nn23)CC1
- pIC50 (Tumor necrosis factor [1]): 4.70

SMILES: COc1cccc(CNS(=O)(=O)c2cnc3ccc(-c4cncc(F)c4)nn23)c1
- pIC50 (Tumor necrosis factor [1]): 5.22

SMILES: COc1cccc(CNS(=O)(=O)c2cnc3ccc(-c4cncc(C(F)(F)F)c4)nn23)c1
- pIC50 (Tumor necrosis factor [1]): < 4.52

SMILES: O=S(=O)(NCC1CCCO1)c1cnc2ccc(-c3cccnc3)nn12 (configuration not stated)
- pIC50 (Tumor necrosis factor [1]): 5.40

SMILES: O=S(=O)(NCC1CCCO1)c1cnc2ccc(-c3cncc(F)c3)nn12 (configuration not stated)
- pIC50 (Tumor necrosis factor [1]): 5.40

SMILES: O=S(=O)(NCC1CCCO1)c1cnc2ccc(-c3cncc(C(F)(F)F)c3)nn12 (configuration not stated)
- pIC50 (Tumor necrosis factor [1]): < 4.52

SMILES: O=S(=O)(c1cnc2ccc(-c3cccnc3)nn12)N1CCN(c2ccccn2)CC1
- pIC50 (Tumor necrosis factor [1]): 4.96

SMILES: N#CC1(c2ccccc2)CCN(S(=O)(=O)c2cnc3ccc(-c4cncc(F)c4)nn23)CC1
- pIC50 (Tumor necrosis factor [1]): < 4.52

SMILES: COc1cccc(CNS(=O)(=O)c2cnc3ccc(-c4ccc(OC)nc4)nn23)c1
- pIC50 (Tumor necrosis factor [1]): < 4.52

SMILES: CS(=O)(=O)c1ccc(-c2ccc3ncc(S(=O)(=O)NCC4CCCO4)n3n2)cc1 (configuration not stated)
- pIC50 (Tumor necrosis factor [1]): < 4.52

SMILES: CCN1CCN(S(=O)(=O)c2cnc3ccc(-c4ccc(S(C)(=O)=O)cc4)nn23)CC1
- pIC50 (Tumor necrosis factor [1]): 4.82

SMILES: CCN1CCN(S(=O)(=O)c2cnc3ccc(-c4ccc(OC)cc4)nn23)CC1
- pIC50 (Tumor necrosis factor [1]): 4.70

SMILES: CCN1CCN(S(=O)(=O)c2cnc3ccc(-c4cncc(C(F)(F)F)c4)nn23)CC1
- pIC50 (Tumor necrosis factor [1]): 5.05

SMILES: CCN1CCN(S(=O)(=O)c2cnc3ccc(-c4cncc(F)c4)nn23)CC1
- pIC50 (Tumor necrosis factor [1]): < 4.52

SMILES: CCN1CCN(S(=O)(=O)c2cnc3ccc(-c4cccnc4)nn23)CC1
- pIC50 (Tumor necrosis factor [1]): 4.82

SMILES: COc1cccc(CNS(=O)(=O)c2cnc3ccc(Cl)nn23)c1
- pIC50 (Tumor necrosis factor [1]): < 4.52

SMILES: O=S(=O)(c1cnc2ccc(Cl)nn12)N1CCN(c2ccccc2)CC1
- pIC50 (Tumor necrosis factor [1]): 4.52

SMILES: CCN1CCN(S(=O)(=O)c2cnc3ccc(Cl)nn23)CC1
- pIC50 (Tumor necrosis factor [1]): < 4.52

SMILES: NS(=O)(=O)c1cnc2ccc(Cl)nn12
- pIC50 (Tumor necrosis factor [1]): 4.55

SMILES: O=S(=O)(c1cnc2ccc(-c3cncc(F)c3)nn12)N1CCN(Cc2ccccc2)CC1
- pIC50 (Tumor necrosis factor [1]): < 4.52

SMILES: CCN1CCN(S(=O)(=O)c2cnc3ccc(-c4ccc(OC)nc4)nn23)CC1
- pIC50 (Tumor necrosis factor [1]): 4.70

SMILES: Nc1ncc(-c2ccc3ncc(S(N)(=O)=O)n3n2)cc1C(F)(F)F
- pIC50 (Tumor necrosis factor [1]): 5.40

SMILES: O=S(=O)(c1cnc2ccc(Cl)nn12)N1CCN(c2ccccn2)CC1
- pIC50 (Tumor necrosis factor [1]): < 4.52

SMILES: CS(=O)(=O)c1ccc(-c2ccc3ncc(S(=O)(=O)N4CCN(Cc5ccccc5)CC4)n3n2)cc1
- pIC50 (Tumor necrosis factor [1]): 4.92

SMILES: COc1ccc(-c2ccc3ncc(S(=O)(=O)N4CCN(c5ccccn5)CC4)n3n2)cn1
- pIC50 (Tumor necrosis factor [1]): < 4.52

SMILES: COc1cccc(CNS(=O)(=O)c2cnc3ccc(-c4cccnc4)nn23)c1
- pIC50 (Tumor necrosis factor [1]): 6.52

SMILES: COc1cccc(CNS(=O)(=O)c2cnc3ccc(-c4cnc(N)c(C(F)(F)F)c4)nn23)c1
- pIC50 (Tumor necrosis factor [1]): < 4.52

SMILES: COc1ccc(-c2ccc3ncc(S(=O)(=O)NCC4CCCO4)n3n2)cc1 (configuration not stated)
- pIC50 (Tumor necrosis factor [1]): 5.40

SMILES: COc1ccc(-c2ccc3ncc(S(=O)(=O)NCC4CCCO4)n3n2)cn1 (configuration not stated)
- pIC50 (Tumor necrosis factor [1]): 5.22

SMILES: COc1ccc([C@@H]2CNC(=O)C2)cc1OC1CCCC1 (racemic) [Adeo]
- pIC50 (Tumor necrosis factor [2]): 6.70
